# Measured values: ChEMBL document CHEMBL1255290, “Characterization of a novel human immunodeficiency virus type 1 protease inhibitor, A-790742” (Antimicrob Agents Chemother, 2008)
# Columns and labels:
# [1] = tested on: Human immunodeficiency virus 1; assay: Antiviral activity against HIV1 isolate 8 infected in human MT4 cells obtained from protease inhibitor-resistant patient harboring protease L10I, I13V, L33F, E34Q, R41K, M46I, I54V, K55R, R57K, Q58E, I62V, L63P, A71V, I72I/T, G73S, V82A, I84V, L90M mutation derived from viral passages with Lopinavir assessed as reduction in viral cytopathogenicity treated 1 hr post infection measured 5 days post …; type: functional
# [2] = tested on: Human immunodeficiency virus 1; assay: Antiviral activity against HIV1 isolate 10 infected in human MT4 cells obtained from protease inhibitor-resistant patient harboring protease L10I, I13V, K20R, L33F, E35D, M36I, N37D, I54L, Q58E, I62V, L63P, A71V, V82A, I84V, L90M mutation derived from viral passages with Lopinavir assessed as reduction in viral cytopathogenicity treated 1 hr post infection measured 5 days post infection by MTT …; type: functional
# [3] = tested on: Human immunodeficiency virus 1; assay: Antiviral activity against HIV1 isolate 12 infected in human MT4 cells obtained from protease inhibitor-resistant patient harboring protease L10I, I13V, K20I, E35D, M36I, M46I, I50V, I54V, R57K, I62V, L63P, A71V, V82A, L89V, L90M, Q92K mutation derived from viral passages with Lopinavir assessed as reduction in viral cytopathogenicity treated 1 hr post infection measured 5 days post infection by …; type: functional
# [4] = tested on: Human immunodeficiency virus 1; assay: (§1) Antiviral activity against HIV1 pNL4-3 infected in human MT4 cells derived from 5 viral passages with 12 nM A-790742 harboring protease I84V mutation assessed as reduction in viral cytopathogenicity treated 1 hr post infection measured 5 days post infection by MTT assay relative to wild type HIV1 pNL4-3; type: functional
# How it was run: (§2)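 Selection: MT-4 cells infected with parental pNL4-3 or RF (MOI 0.003, 2 h), then passaged under rising selecting drug whenever supernatant p24 (ELISA) exceeded 10 ng/ml. Passage viruses titred by TCID50 (Spearman-Karber). Assay: 10^6 MT-4 cells infected at MOI 0.003 for 1 h, washed, and seeded at 10^4 cells/well with eight serial dilutions, triplicate, 0.5% DMSO final. Day-5 MTT read-out; EC50 fold-change versus parental wild type.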
# [5] = tested on: Human immunodeficiency virus 1; assay: as §1, with “from 15” for “from 5”, “with 560” for “with 12”, “protease L33L/F, K45I, V82L,” for “protease”; type: functional
# How it was run: as §2
# [6] = tested on: Human immunodeficiency virus 1; assay: as §1, with “from 21” for “from 5”, “with 2000” for “with 12”, “protease L23I, L33F, K45I, A71A/V, V77I, V82L,” for “protease”; type: functional
# How it was run: as §2
# [7] = tested on: Human immunodeficiency virus 1; assay: Antiviral activity against HIV1 RF infected in human MT4 cells derived from 6 viral passages with 16 nM A-790742 harboring wild-type protease assessed as reduction in viral cytopathogenicity treated 1 hr post infection measured 5 days post infection by MTT assay relative to wild type HIV1 RF; type: functional
# How it was run: as §2
# [8] = tested on: Human immunodeficiency virus 1; assay: Antiviral activity against HIV1 RF infected in human MT4 cells derived from 8 viral passages with 52 nM A-790742 harboring protease V75I mutation assessed as reduction in viral cytopathogenicity treated 1 hr post infection measured 5 days post infection by MTT assay relative to wild type HIV1 RF; type: functional
# How it was run: as §2
# [9] = tested on: Human immunodeficiency virus 1; assay: Antiviral activity against HIV1 P13 infected in human MT4 cells derived from viral passages with A-790742 harboring protease M46I, L63P, A71V, and V82G mutation assessed as reduction in viral cytopathogenicity treated 1 hr post infection measured 5 days post infection by MTT assay relative to wild type HIV1 RF; type: functional
# How it was run: (§3)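 For the assay, 10⁶ MT-4 cells were infected at MOI 0.003, washed after 1 h, and plated at 10⁴ cells/well with eight serial compound dilutions in triplicate (0.5% DMSO final). MTT cytopathic read-out at day 5; EC50 from dose-response fitting.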
# [10] = tested on: Human immunodeficiency virus 1; assay: (§4) Antiviral activity against HIV1 B26 infected in human MT4 cells harboring protease L33F, K45I, M46I, I50V, I54V, A71V, and V82F mutation derived from viral passages with Lopinavir assessed as reduction in viral cytopathogenicity treated 1 hr post infection measured 5 days post infection by MTT assay; type: functional, organism-based; conditions: Human immunodeficiency virus 1, B26, MT4
# How it was run: as §3
# [11] = tested on: Human immunodeficiency virus 1; assay: as §4, with “P25” for “B26”, “L10F, G16E, V32I,” for “L33F, K45I,”, “I47A, H69Y, I84V,” for “I50V, I54V, A71V,”, “T91S” for “V82F”; type: functional, organism-based; conditions: Human immunodeficiency virus 1, P25, MT4
# How it was run: as §3
# [12] = tested on: Human immunodeficiency virus 1; assay: Antiviral activity against HIV1 isolate 2 infected in human MT4 cells obtained from protease inhibitor-resistant patient harboring protease L10I, I15V, G16E, K20R, E35D, M36I, R41K, I54A, R57K, Q61D, A71V, I72R, V82A, L89I, L90M, Q92K mutation derived from viral passages with Lopinavir assessed as reduction in viral cytopathogenicity treated 1 hr post infection measured 5 days post infection by …; type: functional
smiles,measurement,setting,value
COC(=O)N[C@H](C(=O)N[C@H](Cc1ccc(-c2ccccn2)cc1)C[C@H](O)[C@H](Cc1ccccc1)NC(=O)[C@@H](N1CCN(Cc2cccc(C(C)(C)O)n2)C1=O)C(C)(C)C)C(C)(C)C,Ratio EC50,[1],4
same,Ratio EC50,[2],10
same,Ratio EC50,[3],1
same,Ratio EC50,[4],4
same,Ratio EC50,[5],186.7
same,Ratio EC50,[6],666.7
same,Ratio EC50,[7],3.2
same,Ratio EC50,[8],10.4
same,Ratio EC50,[9],72
same,EC50,[10],0.022 µM
same,EC50,[11],0.045 µM
same,Ratio EC50,[12],12
